Assay results published in ChEMBL document CHEMBL3525985, “Regiospecificity and stereospecificity of human UDP-glucuronosyltransferases in the glucuronidation of estriol, 16-epiestriol, 17-epiestriol, and 13-epiestradiol” (Drug Metab Dispos, 2013).

How the values were obtained:
Format in all cases: ADME
[1] = Drug metabolism in human intestine microsomes assessed as 16-epiestriol-16-glucuronide formation after 15 to 60 mins by Michaelis-Menten equation analysis in presence of UDPGA
Outline: (§1)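 Pooled human intestine microsomes (6 donors), 0.5 or 10 µg, with alamethicin at 5% of total protein. Incubated with 50 mM phosphate pH 7.4, 10 mM MgCl₂, 5 mM UDPGA and 10% DMSO for 15–60 min at 37°C. Each glucuronide regioisomer quantified by HPLC, in triplicate, with substrate consumption at or below 10%.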

[2] = target: T1, UDP-glucuronosyltransferase 2A1 (Homo sapiens, UniProt P0DTE4); assay: Drug metabolism assessed as recombinant human C-terminal His-tagged UGT2A1-mediated 16-epiestriol-17-glucuronide formation at 200 uM after 15 to 60 mins by HPLC analysis in presence of UDPGA; settings: recombinant enzyme
T1 sequence (P0DTE4 whole entry): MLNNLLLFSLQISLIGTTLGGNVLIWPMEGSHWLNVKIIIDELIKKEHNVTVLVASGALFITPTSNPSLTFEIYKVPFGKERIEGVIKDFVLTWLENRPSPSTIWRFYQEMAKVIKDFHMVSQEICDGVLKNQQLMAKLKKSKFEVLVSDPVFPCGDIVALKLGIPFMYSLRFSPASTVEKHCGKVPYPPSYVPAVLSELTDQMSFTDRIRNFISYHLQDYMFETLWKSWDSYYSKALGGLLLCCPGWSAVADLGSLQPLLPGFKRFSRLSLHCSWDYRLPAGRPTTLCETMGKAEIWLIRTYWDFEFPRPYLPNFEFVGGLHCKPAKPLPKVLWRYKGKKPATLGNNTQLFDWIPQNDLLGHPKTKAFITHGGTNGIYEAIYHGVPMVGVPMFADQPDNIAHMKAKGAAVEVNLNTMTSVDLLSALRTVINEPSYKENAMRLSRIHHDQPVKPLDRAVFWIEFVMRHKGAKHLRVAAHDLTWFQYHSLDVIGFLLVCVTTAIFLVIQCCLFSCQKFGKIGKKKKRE
Outline: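 Screening at a single substrate concentration of 200 μM, in triplicate. The reaction used 5 or 50 µg of UGT-enriched insect cell membranes in 50 mM phosphate pH 7.4 with 10 mM MgCl₂ and 5 mM UDPGA, 10% final DMSO. Incubation was 15–60 min at 37°C. Perchloric acid stopped the reaction and supernatants were analysed by HPLC. Controls lacked UDPGA. Rates were normalized to relative UGT expression level.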

[3] = Drug metabolism in human intestine microsomes assessed as 16-epiestriol-17-glucuronide formation after 15 to 60 mins by Michaelis-Menten equation analysis in presence of UDPGA; outline: as §1
[4] = target: T1, UDP-glucuronosyltransferase 2A1; assay: Drug metabolism assessed as recombinant human C-terminal His-tagged UGT2A1-mediated 16-epiestriol-16-glucuronide formation after 15 to 60 mins by Michaelis-Menten equation analysis in presence of UDPGA; settings: recombinant enzyme
[5] = Drug metabolism in human intestine microsomes assessed as estriol-16-glucuronide formation after 15 to 60 mins by Michaelis-Menten equation analysis in presence of UDPGA; outline: as §1
Liver microsome [6] = assay: Drug metabolism in human liver microsomes assessed as estriol-16-glucuronide formation after 15 to 60 mins by Michaelis-Menten equation analysis in presence of UDPGA
Outline: as §1, with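 “liver” for “intestine”, “(30” for “(6”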

Liver microsome [7] = assay: Drug metabolism in human liver microsomes assessed as 17-epiestriol-17-glucuronide formation after 15 to 60 mins by Michaelis-Menten equation analysis in presence of UDPGA
Outline: as §1, with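 “liver” for “intestine”, “(30” for “(6”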

[8] = Drug metabolism in human intestine microsomes assessed as 17-epiestriol-17-glucuronide formation after 15 to 60 mins by Michaelis-Menten equation analysis in presence of UDPGA; outline: as §1
[9] = target: T2, UDP-glucuronosyltransferase 2B17 (Homo sapiens, UniProt O75795); assay: Drug metabolism assessed as recombinant human C-terminal His-tagged UGT2B17-mediated 17-epiestriol glucuronide metabolite formation after 15 to 60 mins by HPLC analysis in presence of UDPGA; settings: recombinant enzyme
T2 sequence (O75795 whole entry): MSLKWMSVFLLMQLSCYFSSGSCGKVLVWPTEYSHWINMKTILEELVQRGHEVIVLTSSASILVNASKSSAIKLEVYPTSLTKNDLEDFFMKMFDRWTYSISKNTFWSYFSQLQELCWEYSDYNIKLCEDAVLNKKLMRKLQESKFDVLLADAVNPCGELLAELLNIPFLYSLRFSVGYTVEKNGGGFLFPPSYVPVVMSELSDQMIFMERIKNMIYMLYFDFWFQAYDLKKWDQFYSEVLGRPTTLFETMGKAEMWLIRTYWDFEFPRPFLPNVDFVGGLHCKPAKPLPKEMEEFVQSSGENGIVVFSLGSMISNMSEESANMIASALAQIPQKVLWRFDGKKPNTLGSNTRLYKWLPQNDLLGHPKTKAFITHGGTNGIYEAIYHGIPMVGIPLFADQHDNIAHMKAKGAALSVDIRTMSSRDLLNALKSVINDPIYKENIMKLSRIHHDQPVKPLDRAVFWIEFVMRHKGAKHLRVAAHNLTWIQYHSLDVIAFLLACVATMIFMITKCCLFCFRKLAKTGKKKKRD

In the case of `C[C@]12CC[C@@H]3c4ccc(O)cc4CC[C@H]3[C@@H]1C[C@H](O)[C@@H]2O` [EPIESTRIOL], the Km [1] is reported as 43 µM, the Vmax [1] is reported as 1480 pmol/min/mg and the Drug metabolism [2] is reported as “metabolite_detected”. It also gave a Km [3] of 1170 µM, a Vmax [3] of 2324 pmol/min/mg and a Drug metabolism [4] of 260 pmol/min/mg.

With `C[C@]12CC[C@@H]3c4ccc(O)cc4CC[C@H]3[C@@H]1C[C@@H](O)[C@@H]2O` [ESTRIOL] the Km [5] was 5.1 µM, the Vmax [5] was 953 pmol/min/mg and the Km (Liver microsome [6]) was 13 µM. It also gave a Vmax (Liver microsome [6]) of 4347 pmol/min/mg.

In the case of `C[C@]12CC[C@@H]3c4ccc(O)cc4CC[C@H]3[C@@H]1C[C@@H](O)[C@H]2O`, the Km (Liver microsome [7]) is reported as 21 µM, the Vmax (Liver microsome [7]) is reported as 5425 pmol/min/mg and the Km [8] is reported as 1.3 µM. The Vmax [8] was 1633 pmol/min/mg and the Drug metabolism [9] was “metabolite_not_detected”.
